High-throughput results deposited in PubChem BioAssay by several laboratories.
Compounds with a hit are over-represented: about 4.8% of the library has one in this group of screens.
UCH37 inh – human UCH37 deubiquitinating enzyme inhibition. Q9Y5K5. purified proteasome/UCH37, Ub-AMC cleavage fluorescence. inhibition, % (no concentration beside the values). actives 0.33% (n = 330,000). AID 588478;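 active = mean inhibition over replicate wells above about 20%, limit read from the data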;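 also: 0% = compound-free wells with enzyme and 100% = wells lacking proteasome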
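System: Proteasome-associated human UCH37 deubiquitinase; Input: 0.15 nM proteasome in added enzyme buffer; Also added: Ub-AMC substrate from 1 µM stock; Incubation: 30 min compound-proteasome preincubation then 25 min substrate reaction, room temperature; Detection: fluorescence, ex 355 nm, em 460 nm; Read-out: % inhibition of Ub-AMC cleavage fluorescence; Benchmarks: no-proteasome and no-compound wells.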
PAFAH2 FP inh – PAFAH2 (human) inhibition; recombinant PAFAH2, FP-rhodamine activity probe, fluorescence polarization; Q99487; actives 0.99% (n = 340,000); inhibition, % at 3.39 µM; AID 492956;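 active = inhibition above the mean over all tested compounds plus 3 SD, cut at about 30% in these data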;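 also: inhibitors block probe labeling of enzyme so polarization drops; 0% = enzyme with DMSO and 100% = wells lacking PAFAH2 protein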
PAFAH1B2 FP inh – blocks human PAF acetylhydrolase 1b catalytic subunit 2 | P68402 | recombinant PAFAH1B2, FP-rhodamine activity probe, fluorescence polarization | inhibition, % at 3.39 µM | actives 1.2% (n = 340,000);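 active = inhibition above the mean of all tested compounds plus 3 SD, cut at about 24% in these data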;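 also: 0% = enzyme with DMSO and 100% = wells lacking PAFAH1B2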
NR3A LBD binder – modulators (binders) of human NR3A ligand-binding domain; AID 1259313; Tm shift relative to glycine control, % at 25 µM; NR3A LBD differential scanning fluorimetry, Tm shift; 0% = protein alone, 100% = glycine-bound protein; actives 2.5% (n = 340,000);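 active = melting temperature shift of at least 10% of the positive control shift, at one fixed dose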
PAFAH1B3 FP inh – PAFAH1B3 (human) inhibition; inhibition, % at 3.39 µM; recombinant PAFAH1B3, FP-rhodamine probe, fluorescence polarization; Q15102; actives 0.28% (n = 340,000);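 active = inhibition above the screen-wide average of all tested compounds plus 3 SD, cut at about 25% in these data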;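 also: 0% = enzyme with DMSO only and 100% = wells lacking PAFAH1B3 protein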
Target sequence (Q15102 whole entry, looked up): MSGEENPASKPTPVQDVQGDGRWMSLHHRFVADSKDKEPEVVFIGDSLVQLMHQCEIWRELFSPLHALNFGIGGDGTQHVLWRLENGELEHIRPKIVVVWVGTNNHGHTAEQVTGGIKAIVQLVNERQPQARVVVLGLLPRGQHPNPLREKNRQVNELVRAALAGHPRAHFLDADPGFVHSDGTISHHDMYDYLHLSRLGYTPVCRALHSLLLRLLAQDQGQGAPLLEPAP
pPAFAH FP inh – inhibitors of human plasma PAF acetylhydrolase (pPAFAH); Q13093; recombinant pPAFAH, FP-rhodamine probe fluorescence polarization; inhibition, % at 3.39 µM; actives 1.5% (n = 330,000);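 active = inhibition above the mean inhibition across the screen plus 3 SD, cut at about 25% in these data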;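 also: inhibitors block binding of the rhodamine activity-based probe so polarization drops; 0% = enzyme with DMSO and 100% = wells lacking pPAFAH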
Target sequence (Q13093 whole entry, looked up): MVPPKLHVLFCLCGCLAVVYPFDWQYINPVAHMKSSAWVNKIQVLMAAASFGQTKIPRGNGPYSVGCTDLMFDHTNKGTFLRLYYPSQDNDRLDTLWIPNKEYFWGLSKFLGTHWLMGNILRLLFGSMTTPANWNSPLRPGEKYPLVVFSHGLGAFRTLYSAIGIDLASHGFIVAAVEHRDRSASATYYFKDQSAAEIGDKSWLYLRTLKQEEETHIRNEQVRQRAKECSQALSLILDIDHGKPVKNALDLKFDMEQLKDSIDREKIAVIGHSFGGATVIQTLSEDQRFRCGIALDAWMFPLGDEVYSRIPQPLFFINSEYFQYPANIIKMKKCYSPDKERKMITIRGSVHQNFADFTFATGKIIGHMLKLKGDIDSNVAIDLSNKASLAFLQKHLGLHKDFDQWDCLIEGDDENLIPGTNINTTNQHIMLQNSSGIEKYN
* = called active by the depositor; i = inactive; nt = no result shown.

SMILES	UCH37 inh	PAFAH2 FP inh	PAFAH1B2 FP inh	NR3A LBD binder	PAFAH1B3 FP inh	pPAFAH FP inh
COc1ccc(N2CCN(S(=O)(=O)c3cn(C)c(=O)n(C)c3=O)CC2)cc1	0	-7	4	0	1	0
COc1cc(C=NO)ccc1OCc1ccc([N+](=O)[O-])cc1	5	nt	nt	nt	nt	nt
COc1cccc(/C=C2\CCc3ccccc3C2=O)c1	2	4	-2	22*	3	7
CCOc1cc(C=NNC(=O)OC(C)(C)C)ccc1OC(=O)c1ccco1	-1	nt	nt	nt	nt	nt
CC(CC(=O)Nc1ccc(Cl)c(C(F)(F)F)c1)=NNC(=O)c1cnccn1	3	nt	nt	nt	nt	nt
CN=C(Nc1ccc(Cl)cc1)c1cccc(C(F)(F)F)c1	5	-10	-1	0	-1	1
Cc1ccc(NC(=O)Nc2sc(=S)n(C)c2C)cc1	-3	-3	-1	12*	1	0
COc1ccc(C(=O)NC2CC2)cc1OC1CCN(Cc2cc(C)c(C)cc2C)CC1	2	-5	-2	103*	6	4
CN(/N=C/c1ccc(-c2ccc([N+](=O)[O-])cc2)o1)c1ccccc1	nt	-25	-14	13*	-17	-11
O=C(O)c1ccc(NN=C2CCCc3ccccc32)cc1	22*	nt	nt	nt	nt	nt
CCOC(=O)N1c2ccccc2C=CC1OCC (centres undefined)	nt	nt	nt	nt	nt	6
Cc1ccc(NC(=O)c2ccccc2NS(=O)(=O)c2ccc(Cl)s2)cc1S(=O)(=O)N1CCOCC1	-3	6	2	24*	3	15
Cc1ccc(-c2[nH]c3cc(C(=O)NCCCn4ccnc4)ccc3c(=O)c2O)cc1	-20	20	14	-1	15	15
Cc1ccsc1C=NNC(=O)Cn1nc(C)c([N+](=O)[O-])c1C	8	nt	nt	nt	nt	nt
COc1ccc(NC(C)=O)c([N+](=O)[O-])c1[N+](=O)[O-]	6	4	-2	14*	5	nt
CC(C)c1ccccc1NC(=O)COC(=O)CCN1C(=O)/C(=C\C=C\c2ccccc2)SC1=S	7	3	-2	0	8	12
Cc1cc(=O)oc2c3c(cc(OCC(=O)N[C@@H](C)C(=O)O)c12)OC(C)(C)CC3	i	6	-4	0	5	nt
O=c1nc(Nc2ccccc2)sc2ccc([N+](=O)[O-])cc12	nt	0	0	20*	-1	-2
COc1ccccc1/C=C/C(=O)NCC(=O)NN=Cc1ccccc1	-4	nt	nt	nt	nt	nt
Cc1ccc(C(=O)Nc2ccc(OCc3ccccc3)cc2)cc1[N+](=O)[O-]	1	-8	-4	28*	4	-1
CCOc1ccc(CCNC(=O)CN2C(=O)CCSc3ccccc32)cc1OCC	0	-6	1	-1	4	-3
CCOc1ccc(-c2c(C(=O)NN=Cc3ccc(OC(C)C)cc3)nnn2-c2nonc2N)cc1	-11	nt	nt	nt	nt	nt
CC(/C=N/NC(=O)c1cc(-c2cccs2)[nH]n1)=C\c1ccccc1	nt	-12	-4	11*	-1	-15
COc1ccc(CNC(=O)C23CC4CC(CC(Br)(C4)C2)C3)cc1	-44	-8	26*	5	2	-1
CC(C)(C)CC(C)(C)c1ccc(O)c(CN2CCN(CCC#N)CC2)c1	4	-4	41*	0	-1	11
SMILES	UCH37 inh	PAFAH2 FP inh	PAFAH1B2 FP inh	NR3A LBD binder	PAFAH1B3 FP inh	pPAFAH FP inh
CCOC(=O)Cc1csc(SCC(=O)Nc2nccs2)n1	5	0	7	0	5	2
COc1ccc([N+](=O)[O-])cc1/C=N/Nc1nc(N2CCCCC2)nc(N2CCCCC2)n1	nt	1	6	29*	5	3
COc1ccc(/C=C/c2nc3sc4c(c3c(=O)o2)CCC4)cc1	-1	29	6	-1	2	1
COCCn1c(N)c(C(=O)NCC2CCCO2)c2nc3ccccc3nc21 (centres undefined)	i	-2	4	1	6	10
Cc1cc(N/N=C/c2ccc(Cl)cc2)nc(NCc2ccccc2)n1	nt	-6	0	27*	3	2
Cn1cnnc1Sc1ccc(/C=C(\CCC(=O)O)c2nc3ccccc3s2)cc1[N+](=O)[O-]	nt	-3	26*	0	3	7
COc1ccc(C=N/N=C2/NC(=O)C(CC(=O)O)S2)cc1OS(=O)(=O)c1ccccc1 (centres undefined)	11	nt	nt	nt	nt	nt
COc1ccccc1[C@H]1C(c2ccc(F)cc2)=NN(c2ccccc2)[C@@H]1CO	-491	3	5	-6	10	9
COc1cc(S(=O)(=O)Nc2ccc(C)cc2)ccc1N=Cc1c(C)[nH]n(-c2ccccc2)c1=O	-1	-30	-16	26*	-37	6
C(=NNc1ncnc2sc3c(c12)CCC3)c1cccs1	4	nt	nt	nt	nt	nt
C=CCC[C@H](Cc1ccc(F)cc1)C(=O)O[C@H](CNC(=O)[C@@H](CC=C)CC(=O)N(CCO)Cc1ccccc1)c1ccccc1	5	6	27*	1	5	19
O=C(Cn1cc[n+](CC(=O)c2ccc(Cl)cc2Cl)c1)c1ccc(Cl)cc1Cl	7	nt	nt	-1	nt	33*
COc1ccc(NC(=S)NC(=NS(=O)(=O)c2ccc(C)cc2)c2ccccc2)cc1	2	nt	nt	nt	nt	nt
C=CCn1c(=C(C#N)C(=O)NCC2CCCO2)sc(=Cc2ccccn2)c1=O (centres undefined)	-4	nt	nt	nt	nt	nt
O=C(COc1ccccc1)NCCSCc1ccc(Cl)cc1	3	-2	3	-2	2	11
COc1ccc(Cl)cc1C(=O)Nc1cccnc1	0	3	-4	1	-4	5
COc1ccc(NC(=O)CC2C(=O)N(c3ccc(OC)cc3)C(=S)N2NC(=O)c2cccc(F)c2)cc1 (centres undefined)	0	-6	-4	-1	3	0
Cc1ccc2nc(C)cc(NN=Cc3cccnc3)c2c1	-10	nt	nt	nt	nt	nt
CC(=O)Nc1cccc(/C(C)=N/Nc2ccc(S(=O)(=O)Nc3ccccc3C(=O)O)cc2[N+](=O)[O-])c1	nt	38*	33*	14*	23	nt
COc1ccc(C=NNC(=O)COc2cccc3ccccc23)c(C(=O)O)c1OC	3	nt	nt	nt	nt	nt
O=Cc1c(Nc2cccc(C(F)(F)F)c2)nc2ccccn2c1=O	5	1	1	2	0	0
Cc1nnc(-c2cccc(Br)c2)c2cn(-c3ccccc3)nc12	5	-6	6	4	7	25*
CSCCC(NC(=O)c1ccccc1)C(=O)NN=C(C)Cc1ccccc1 (centres undefined)	4	nt	nt	nt	nt	nt
O=C(Nc1cccc(-c2cn3ccccc3n2)c1)c1cccc(Cl)c1	-11	-5	0	16*	2	3
COc1ccccc1/C=C/C=NNC(=O)Cc1cccn1C	2	nt	nt	nt	nt	nt
O=C(N1CCOCC1)N1CCN(S(=O)(=O)c2ccc(Cl)cc2)C1	4	-2	26*	-1	4	-6
N/C(=N\OC(=O)/C=C/c1ccccc1)c1cccnc1	2	12	6	20*	-1	1
Nc1[nH]n(-c2ccccc2)c(=O)c1N=Nc1ccc2c(c1)OCO2	nt	6	6	11*	1	15
